Assay outcomes from PubChem.
CASP6 VEID inh – blocks human caspase-6 cleavage activity. P55212. purified caspase-6, Z-VEID-R110 cleavage fluorescence. inhibition, % at 12.5 µM. 350,000 compounds, 0.53% hits. AID 686996;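 active means mean inhibition across replicates at least about 35%, with every replicate also reaching that limit, limit read from the data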;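 further: 0% = median of neutral control wells and 100% = no fluorescence left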
TDP2 absorb – TDP2 (human) inhibition, absorbance primary screen; 370,000 compounds, 0.34% hits; AID 720702; O95551; inhibition, % at 12.8 µM; recombinant TDP2, T5PNP hydrolysis, p-nitrophenol absorbance 415 nm;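 active means inhibition above the mean of all tested compounds plus 3 SD, set per campaign, cut at about 25% in these data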;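 further: 0% = DMSO with enzyme and 100% = buffer with substrate but no TDP2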
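test system = human TDP2 enzyme | input = TDP2 enzyme at 120 nM final | medium = 50 mM Tris-HCl pH 7.5 with Mg2+, KCl, DTT, BSA | also added = T5PNP substrate, 5 mM | times = 2 h at 37 °C | technique = epi absorbance | benchmarks = high control without enzyme, low control DMSO plus TDP2 | replication = each compound tested once, singlicate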
NSD2 HMT inh – blocks human histone methyltransferase NSD2 | 310,000 compounds, 0.54% hits | NSD2 peptide methylation, AlphaScreen, 120 min | O96028 | inhibition, % at 12.5 µM; in the data active means inhibition above about 50%
MBD2 inh – inhibitors of human MBD2 binding to methylated oligonucleotide; Q9UBB5; TR-FRET; inhibition, % at 4.4 µM; 370,000 compounds, 0.31% hits; in the data active means inhibition above about 13%
UHRF1 MBD2 ctr – blocks human UHRF1 binding to methylated DNA; Q96T88; UHRF1 binding to methylated oligo, TR-FRET; inhibition, % at 4.4 µM; 370,000 compounds, 0.75% hits; AID 687016; in the data active means inhibition above about 21%;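 further: UHRF1 SRA domain binding a hemimethylated CpG hairpin DNA probe; 0% = median of test compound wells and 100% = reference inhibitor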
LEDGF integ inh – blocks HIV-1 LEDGF/p75-dependent DNA integration; TR-FRET IN-LEDGF/p75 DNA integration, Eu/Cy5; inhibition, % at 3.7 µM; 370,000 compounds, 0.64% hits;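 active means inhibition above the screen-wide mean plus 3 SD, cut at about 13% in these data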;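 further: signal is the Cy5 over europium emission ratio at 671 and 618 nm; 0% = plate median of compound wells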
An asterisk follows results filed as active. Hits are enriched below; roughly 1.8% of the tested compounds scored in any of these assays.

How did C[C@H]1CN([C@@H](C)CO)S(=O)(=O)c2ccc(C#Cc3cccnc3)cc2O[C@@H]1CN(C)C(=O)Nc1ccc2c(c1)OCO2 do in these assays?
CASP6 VEID inh: 5.1; TDP2 absorb: 4.2; MBD2 inh: 6.5; UHRF1 MBD2 ctr: 22.0*; LEDGF integ inh: 3.7

Results for O=C(O)CN1C(=O)/C(=C\c2cccc(OCc3ccc(Cl)cc3Cl)c2)SC1=S ?
CASP6 VEID inh: 59.8*; TDP2 absorb: 20.4; NSD2 HMT inh: 33.7; MBD2 inh: -10.5; UHRF1 MBD2 ctr: -5.3; LEDGF integ inh: 6.2

What do the screens show for `COC(=O)C1C(c2ccc(OC)c(OC)c2)NC(c2ccc(OC)c(OC)c2)C(C(=O)OC)S1(=O)=O` (stereo not drawn)?
CASP6 VEID inh: 0.1; TDP2 absorb: 0.3; NSD2 HMT inh: -1.2; MBD2 inh: 7.7; UHRF1 MBD2 ctr: 22.8*; LEDGF integ inh: 10.4

What do the screens show for `O=C(O)Cn1c(=O)n(Cc2ccccc2)c2ccccc21`?
CASP6 VEID inh: -4.9; TDP2 absorb: -15.2; NSD2 HMT inh: 0.4; MBD2 inh: -1.2; UHRF1 MBD2 ctr: 27.8*; LEDGF integ inh: -0.1

What do the screens show for `Cc1nn(CCCC(=O)NCCc2ccccc2)c(=O)c2nn(-c3ccccc3)c(C)c12`?
CASP6 VEID inh: 50.5*; TDP2 absorb: 2.7; NSD2 HMT inh: -2.9; MBD2 inh: -1.2; UHRF1 MBD2 ctr: -2.6; LEDGF integ inh: 3.8

What do the screens show for `Cc1cc(C(=O)NNC(=O)/C=C/c2ccco2)c(C)o1`?
CASP6 VEID inh: 51.8*; TDP2 absorb: -6.9; NSD2 HMT inh: 11.8; MBD2 inh: 1.9; UHRF1 MBD2 ctr: 28.8*; LEDGF integ inh: 52.8*

Results for Cc1ccc(OCc2ccc(C(=O)Nc3ccc(C(N)=O)cc3)o2)c([N+](=O)[O-])c1 ?
CASP6 VEID inh: -1.0; TDP2 absorb: -6.2; NSD2 HMT inh: 0.4; MBD2 inh: 9.9; UHRF1 MBD2 ctr: 33.7*; LEDGF integ inh: -0.1

How did CCCCN1C(=N)N([C@@H](CCC)CN2CCC[C@H]2CN2C(N)=NC[C@@H]2Cc2ccccc2)C[C@H]1Cc1ccccc1 do in these assays?
CASP6 VEID inh: -3.8; TDP2 absorb: -13.8; MBD2 inh: -0.8; UHRF1 MBD2 ctr: 3.4; LEDGF integ inh: 5.1

What do the screens show for `CCNC(=O)Nc1ccc2c(c1)C(=O)N(C)[C@@H]1CC[C@@H](CC(=O)NCC3CCCCC3)O[C@H]1CO2`?
CASP6 VEID inh: -0.5

What do the screens show for `Cc1c(N2C(=O)/C(=C/c3cccc4ccccc34)SC2=S)c(=O)n(-c2ccccc2)n1C`?
TDP2 absorb: -2.9; NSD2 HMT inh: 2.4; MBD2 inh: -1.6; UHRF1 MBD2 ctr: 30.8*; LEDGF integ inh: 2.6

Results for Cc1ccc(CNCc2cccnc2)s1 ?
CASP6 VEID inh: 0.2; TDP2 absorb: -8.7; NSD2 HMT inh: -1.2; MBD2 inh: -0.6; UHRF1 MBD2 ctr: 26.2*; LEDGF integ inh: -1.6

How did COc1cccc2c(=O)n(CC(=O)N3CCC(C)CC3)ccc12 do in these assays?
CASP6 VEID inh: 1.4; TDP2 absorb: 3.7; MBD2 inh: -7.6; UHRF1 MBD2 ctr: 93.2*; LEDGF integ inh: 6.4

How did Cc1ccc2sc(N(CCCN(C)C)C(=O)c3ccc(S(=O)(=O)N(C)C)cc3)nc2c1C do in these assays?
CASP6 VEID inh: 1.5; TDP2 absorb: 0.6; NSD2 HMT inh: 2.9; MBD2 inh: 3.5; UHRF1 MBD2 ctr: 4.9; LEDGF integ inh: -5.5

What do the screens show for `C[C@H]1CN([C@@H](C)CO)C(=O)c2cc(C#CCN(C)C)cnc2O[C@@H]1CN(C)S(=O)(=O)c1ccccc1`?
CASP6 VEID inh: -0.2

Results for COc1ccc(/C=C2\SC(=O)N(CC(=O)NCCCn3ccnc3)C2=O)cc1 ?
CASP6 VEID inh: 50.1*; TDP2 absorb: -13.1; NSD2 HMT inh: 3.1; MBD2 inh: -0.7; UHRF1 MBD2 ctr: -10.2; LEDGF integ inh: 0.9

What do the screens show for `O=C(O)CN1C(=O)/C(=C\c2cc(Br)ccc2OCc2ccc([N+](=O)[O-])cc2)SC1=S`?
CASP6 VEID inh: 54.8*; TDP2 absorb: 3.2; NSD2 HMT inh: 6.2; MBD2 inh: 1.6; UHRF1 MBD2 ctr: -4.1; LEDGF integ inh: -0.7

Results for CC=Cc1ccc2n(c1=O)C[C@@H]1[C@@H](CO)[C@H](C(=O)NCC3CC3)N(CC3CCOCC3)[C@H]21 (mixture of isomers) ?
CASP6 VEID inh: -0.5

Results for Cc1c(C(=O)OCC(=O)N(CC(C)C)c2c(N)n(Cc3ccccc3)c(=O)[nH]c2=O)oc2ccccc12 ?
CASP6 VEID inh: 46.0*; TDP2 absorb: -8.4; NSD2 HMT inh: 0.4; MBD2 inh: -3.7; UHRF1 MBD2 ctr: -0.8; LEDGF integ inh: -5.0

Results for Cc1ccc(N2C(=O)c3ccccc3C2Nc2ccc(S(=O)(=O)N3CCCCC3)cc2)nc1 (stereo not drawn) ?
CASP6 VEID inh: -2.7; TDP2 absorb: 6.0; MBD2 inh: -4.1; UHRF1 MBD2 ctr: 77.3*; LEDGF integ inh: 3.9

How did CN1CCN(CCCCOc2ccc(Br)cc2)CC1 do in these assays?
CASP6 VEID inh: -4.1; TDP2 absorb: 4.3; MBD2 inh: 10.7; UHRF1 MBD2 ctr: 3.5; LEDGF integ inh: 1.0

How did Nc1ccc(C(=O)OCC(=O)Nc2cc([N+](=O)[O-])ccc2F)cc1 do in these assays?
CASP6 VEID inh: 1.2; TDP2 absorb: -3.5; NSD2 HMT inh: -1.6; MBD2 inh: -3.5; UHRF1 MBD2 ctr: 42.5*; LEDGF integ inh: -4.9

Results for COc1ccc(/C=C/C(=O)O)cc1S(=O)(=O)NCc1ccccc1 ?
CASP6 VEID inh: 5.9; TDP2 absorb: -15.0; NSD2 HMT inh: 1.2; MBD2 inh: 7.7; UHRF1 MBD2 ctr: 13.4; LEDGF integ inh: 87.7*

How did CCOC(=O)Cc1nnc(NC(=O)C(CC)Sc2nc(C)cc(=O)[nH]2)s1 (stereo not drawn) do in these assays?
CASP6 VEID inh: 43.2*; TDP2 absorb: 4.7; MBD2 inh: 4.2; UHRF1 MBD2 ctr: -3.0; LEDGF integ inh: -0.5

How did CCCC#Cc1ccc2c(c1)O[C@@H](CN(C)Cc1ccc3c(c1)OCO3)[C@H](C)CN([C@H](C)CO)S2(=O)=O do in these assays?
CASP6 VEID inh: 0.4

Results for Cc1ccc(Cc2c(-c3ccco3)nc3ccc(C)cn23)cc1 ?
CASP6 VEID inh: 15.3; TDP2 absorb: -11.5; MBD2 inh: 4.5; UHRF1 MBD2 ctr: 24.3*; LEDGF integ inh: 5.1

What do the screens show for `O=C(/C=C1\SC(=O)N(CC(=O)Nc2ccc(Cl)cc2)C1=O)Nc1ccc(F)cc1`?
CASP6 VEID inh: 42.7*; TDP2 absorb: -5.4; MBD2 inh: -1.2; UHRF1 MBD2 ctr: 0.4; LEDGF integ inh: 1.4

Results for COc1ccc(CN(C)C[C@@H]2OCCCC[C@H](C)Oc3ccc(NC(=O)CCCN(C)C)cc3C(=O)N([C@H](C)CO)C[C@@H]2C)cc1 ?
CASP6 VEID inh: 0.8

How did C[C@@H]1CN([C@@H](C)CO)C(=O)Cc2cc(NC(=O)Nc3cccc4ccccc34)ccc2O[C@H]1CN(C)S(C)(=O)=O do in these assays?
CASP6 VEID inh: 5.4

Results for O=S(=O)(Nc1ccc(Cl)cc1NS(=O)(=O)c1ccccc1)c1ccccc1 ?
CASP6 VEID inh: 29.1; TDP2 absorb: 9.9; NSD2 HMT inh: 4.8; MBD2 inh: -6.7; UHRF1 MBD2 ctr: -0.6; LEDGF integ inh: 10.2
